In ChEMBL document CHEMBL1944616, “Benzoxaborole antimalarial agents. Part 2: Discovery of fluoro-substituted 7-(2-carboxyethyl)-1,3-dihydro-1-hydroxy-2,1-benzoxaboroles” (Bioorg Med Chem Lett, 2012):

Assays:
[1] = system: Plasmodium falciparum; test: Antimalarial activity against ring stage Plasmodium falciparum 3D7 infected in human erythrocytes after 48 hrs by flow cytometry; assay type: functional, organism-based; settings: 3D7, 48 h
[2] = Growth inhibition of human HeLa cells at 25 uM after 72 hrs by MTT assay; assay type: cell-based; settings: read-out: GI
Procedure, shortened: (§1)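 Cytotoxicity counter-screen on human Jurkat (T cell) and human HeLa (cervical carcinoma) cell lines. Selected compounds were tested at one fixed concentration each.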

[3] = Growth inhibition of human Jurkat cells at 25 uM after 72 hrs by MTT assay; assay type: cell-based; settings: read-out: GI; procedure, shortened: as §1

Compound | IC50 [1] [nM] | inhibition at 72 h, 25 µM [2] [%] | inhibition at 72 h, 25 µM [3] [%]
O=C(O)C(F)Cc1cccc2c1B(O)OC2 (stereo not given) | 830 | – | –
O=P(O)(O)CCc1cccc2c1B(O)OC2 | > 5000 | 26 | 3
O=C1NC(=O)C(Cc2cccc3c2B(O)OC3)N1 (stereo not given) | > 5000 | 67.7 | 14.1
O=C(O)C1CCc2ccc3c(c2C1)B(O)OC3 (stereo not given) | 1820 | – | –
O=C1C(O)=C([C@H]2CC[C@H](c3ccc(Cl)cc3)CC2)C(=O)c2ccccc21 [ATOVAQUONE] | 1 | – | –

Now from value to molecule, other results behind:

IC50 [1] [nM] | Compound | inhibition at 72 h, 25 µM [2] [%] | inhibition at 72 h, 25 µM [3] [%]
1450 | Cc1ccc(CCC(=O)O)c2c1COB2O | – | –
> 5000 | CC(=O)Nc1ccc(CCC(=O)O)c2c1COB2O | – | –
750 | O=C(O)CCc1c(Cl)ccc2c1B(O)OC2 | – | –
3480 | COc1cc(CCC(=O)O)c2c(c1)COB2O | – | –
1330 | O=C(O)CCc1cc(Cl)cc2c1B(O)OC2 | – | –
61 | O=C(O)CCc1cc(F)cc2c1B(O)OC2 | – | –
